The target of the experiment is T1, 5-hydroxytryptamine receptor 1A (Rattus norvegicus, UniProt P19327).
T1 sequence (P19327 whole entry): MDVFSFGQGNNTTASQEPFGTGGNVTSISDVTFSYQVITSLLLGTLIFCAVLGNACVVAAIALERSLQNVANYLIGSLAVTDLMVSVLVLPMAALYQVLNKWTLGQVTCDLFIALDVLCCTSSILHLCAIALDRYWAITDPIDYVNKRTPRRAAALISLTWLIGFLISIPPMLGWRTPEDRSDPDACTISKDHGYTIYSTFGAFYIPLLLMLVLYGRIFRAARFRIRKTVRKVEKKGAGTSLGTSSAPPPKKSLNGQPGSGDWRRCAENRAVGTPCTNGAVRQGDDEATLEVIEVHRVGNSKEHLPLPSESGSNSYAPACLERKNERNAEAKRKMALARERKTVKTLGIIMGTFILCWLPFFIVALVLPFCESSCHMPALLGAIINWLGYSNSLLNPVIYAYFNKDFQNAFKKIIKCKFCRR
Nature of the experiment: Displacement of [3H]2-(di-N-propylamino)-8-hydroxytetralin from central 5-hydroxytryptamine 1A receptor recognition sites in rat frontal cortex homogenates. The format is tissue-based. In a few lines:
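Competition binding against tritiated 8-OH-DPAT in rat frontal cortex homogenate. Ki values come from n separate determinations, each testing four to six ligand concentrations in triplicate.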

Consider 26 compounds from ChEMBL document CHEMBL1128382, “N4-unsubstituted N1-arylpiperazines as high-affinity 5-HT1A receptor ligands” (J Med Chem, 1995).

Regarding `N#Cc1ccc2ccoc2c1N1CCNCC1`, the Ki (in general, the equilibrium dissociation constant of an inhibitor or competing ligand from its target) was determined as 0.22 µM.

For the compound `COc1cccc(N2CCNCC2)c1`, the affinity corresponds to a Ki of 0.32 µM.

Turning to `Brc1cc(N2CCNCC2)c2occc2c1`, the Ki turned out to be 0.035 µM.

As to `O=[N+]([O-])c1ccc2ccoc2c1N1CCNCC1`, the Ki is 0.14 µM.

In the case of `COc1ccc(N2CCNCC2)cc1`, the Ki is 20 µM.

On to `C1=COc2c(cccc2N2CCNCC2)O1`, for which the Ki came out at 0.012 µM.

The compound `COc1cccc(N2CCNCC2)c1OC` showed a Ki of 1 µM.

`COc1ccc(N2CCNCC2)c2occc12` had a Ki of 0.43 µM.

For `c1ccc2c(N3CCNCC3)cccc2c1`, the Ki stood at 0.018 µM.

Compound `c1cc2c(c(N3CCNCC3)c1)CCCC2` displayed a Ki of 0.084 µM.

With `Cc1cc2cccc(N3CCNCC3)c2o1`, the Ki worked out at 0.013 µM.

`Brc1coc2c(N3CCNCC3)cccc12`: the affinity, expressed as Ki, was 0.13 µM.

For `Fc1ccc(N2CCNCC2)c2occc12`, the affinity, expressed as Ki, was 0.018 µM.

With `c1cc(N2CCNCC2)c2[nH]ccc2c1`, the affinity corresponds to a Ki of 0.2 µM.

For `Clc1ccc2c(c1N1CCNCC1)OCCO2`, the affinity, expressed as Ki, was 0.2 µM.

Turning to `Fc1ccc2ccoc2c1N1CCNCC1`, the affinity, expressed as Ki, was 0.0058 µM.

For `Fc1cc(N2CCNCC2)c2occc2c1`, the affinity, expressed as Ki, was 0.105 µM.

`Brc1ccc(N2CCNCC2)c2occc12` came in with a Ki of 0.3 µM.

`c1cc(N2CCNCC2)c2sccc2c1` showed a Ki of 0.0099 µM.

The compound `COc1cc(N2CCNCC2)c2occc2c1` displayed a Ki of 0.028 µM.

As for `c1ccc(N2CCNCC2)cc1` [PHENYLPIPERAZINE], the Ki was 0.5 µM.

Regarding `COc1ccc2c(c1N1CCNCC1)OCCO2`, the inhibitory constant (Ki) was more than 10 µM.

The compound `Cc1cc(N2CCNCC2)c2occc2c1` gave a Ki of 0.12 µM.

In the case of `Cc1ccc(N2CCNCC2)c2occc12`, the affinity corresponds to a Ki of 0.22 µM.

`CC1=COc2c(cccc2N2CCNCC2)O1` had a Ki of 0.0052 µM.

Take `Cc1coc2c(N3CCNCC3)cccc12`: the Ki was 0.073 µM.
